Active and inactive are the calls of the source. The calls are words filed in the database; no cut-off is given here.

Data set [1] deals with Tyrosine-protein kinase ABL1 (Homo sapiens, UniProt P00519). The experiment in a line: Inhibition of C-terminal His-tagged human ABL1 expressed in baculovirus infected SF9 cells using Tyr 02 peptide as substrate measured after 1 hr by FRET based Z'Lyte assay.
The target in data set [2] is Tyrosine-protein kinase Lck (Homo sapiens, UniProt P06239). The data set can be described thus: Inhibition of recombinant C-terminal His-tagged human LCK cytoplasmic domain expressed in baculovirus expression system measured after 1 hr by FRET based Z'Lyte assay. The method in brief: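 Z'-LYTE FRET biochemical kinase assay run by Invitrogen on selected kinases identified from binding profiling; IC50 from dose-response.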

The subject of data set [3] is BaF3. The experiment in a line: Inhibition of BCR/ABL p210 fusion protein Y253H mutant (unknown origin) expressed in BAF3 cells assessed as growth inhibition measured after 72 hrs by CellTiter-Glo or CCK8 assay. In kind it is cell-based. The note with it: Homo sapiens. The method in brief: (§1)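 BaF3 lines were made by retroviral transduction with kinase-fusion MSCV vectors packaged in HEK293T cells. Cells were selected with puromycin for 48 h, then selected again without IL-3 so growth depends on the introduced kinase. […] They were seeded at 1 to 2.5×10^4 cells/mL with compound dilutions and incubated 72 h. Viability was read by CellTiter-Glo luminescence or CCK-8 absorbance (450/655 nm), normalized to DMSO control; GI50 was curve-fitted from triplicate tests.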
For orientation: ATP-based viability assays read luminescence as a measure of living cells.

Data set [4] concerns BaF3. The experiment in a line: Inhibition of BCR/ABL p210 fusion protein H369P mutant (unknown origin) expressed in BAF3 cells assessed as growth inhibition measured after 72 hrs by CellTiter-Glo or CCK8 assay. In kind it is cell-based. The note with it: Homo sapiens. The method in brief:
as §1

For data set [5], the system named is BaF3. The data set can be described thus: Inhibition of BCR/ABL p210 fusion protein F317I mutant (unknown origin) expressed in BAF3 cells assessed as growth inhibition measured after 72 hrs by CellTiter-Glo or CCK8 assay. It counts as cell-based. The conditions noted are these: Homo sapiens. The method in brief:
as §1

Data set [6] deals with Mast/stem cell growth factor receptor Kit (Homo sapiens), P10721 [V559D]. The data set can be described thus: Inhibition of Tel-fused c-KIT V559D mutant (unknown origin) expressed in BAF3 cells assessed as growth inhibition measured after 72 hrs by CellTiter-Glo or CCK8 assay. It counts as cell-based. The method, boiled down:
as §1

Data set [7] deals with Mast/stem cell growth factor receptor Kit (Homo sapiens), P10721 [V559D,V654A]. The experiment in a line: Inhibition of Tel-fused c-KIT V559D/V654A double mutant (unknown origin) expressed in BAF3 cells assessed as growth inhibition measured after 72 hrs by CellTiter-Glo or CCK8 assay. It counts as cell-based. The method, boiled down: as §1
Data set [8] has as its system Mast/stem cell growth factor receptor Kit (Homo sapiens), P10721 [N822K]. The experiment in a line: Inhibition of Tel-fused c-KIT N822K mutant (unknown origin) expressed in BAF3 cells assessed as growth inhibition measured after 72 hrs by CellTiter-Glo or CCK8 assay. It counts as cell-based. The method, boiled down:
as §1

A short description of data set [9]: Antiproliferative activity against human K562 cells measured after 72 hrs by CellTiter-Glo or CCK8 assay. In kind it is functional. The note with it: K562, 72 h.
Data set [10] in a line: Antiproliferative activity against human KU812 cells measured after 72 hrs by CellTiter-Glo or CCK8 assay. The note with it: KU812, 72 h. In kind it is functional.
The target in data set [11] is T1, BCR/ABL p210 fusion protein (Homo sapiens, UniProt A1Z199). The experiment in a line: Inhibition of BCR/ABL p210 fusion protein mediated signaling pathways assessed as reduction in Stat5 phosphorylation at Y694 in human KU812 cells at 0.01 to 3 uM measured after 2 hrs by immunoblotting. In kind it is cell-based. The method in brief:
(§2)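 After an ice-cold PBS wash, cells were lysed in RIPA buffer (50 mM Tris pH 8.0) with protease and phosphatase inhibitors, and protein was quantified by BCA. Lysates were run on SDS-PAGE, transferred to PVDF and blocked in 5% milk/TBST. Phospho- and total proteins were probed by immunoblot with ECL detection; β-actin served as loading control.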
A general note: In western blotting, separated proteins are transferred to a membrane and probed.

In data set [12] the target is T1, BCR/ABL p210 fusion protein. The experiment in a line: Inhibition of BCR/ABL p210 fusion protein mediated signaling pathways assessed as reduction in Stat5 phosphorylation at Y694 in human MEG01 cells at 0.01 to 3 uM measured after 2 hrs by immunoblotting. It counts as cell-based. The note with it: MEG-01. The method in brief:
as §2

Data set [13] concerns the target T2, Mast/stem cell growth factor receptor Kit (Homo sapiens, UniProt P10721). The data set can be described thus: Inhibition of c-KIT autophosphorylation at Y823 in human GIST882 cells at 0.01 to 3 uM measured after 2 hrs by immunoblotting. It counts as cell-based. The method, boiled down: as §2
Data set [14] is described as follows: Cell cycle arrest in human GIST882 cells assessed as accumulation at G0/G1 phase at 0.3 uM after 48 hrs by propidium iodide/RNase staining based flow cytometry. In kind it is functional. The method in brief: (§3)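 Cells were exposed to serially diluted compound, then fixed in cold 70% ethanol overnight at -20 °C. They were stained with PI/RNase buffer for DNA-content cell-cycle analysis.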

Data set [15] can be described thus: AUC (0 to t) in Sprague-Dawley rat at 1 mg/kg, iv. In kind it is ADME, organism-based. The note with it: in vivo. The method in brief:
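Male Sprague-Dawley rats aged six to eight weeks were fasted overnight and then dosed iv or orally. Blood (~0.2 mL) was drawn from the jugular vein into heparin and kept on ice. Sampling was at 1 min to 8 h for iv and 5 min to 24 h for oral. Plasma was separated by centrifugation at 2-8 °C and stored at -80 °C until analysis.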

Data set [16] in a line: Mean residence time (0 to t) in Sprague-Dawley rat at 10 mg/kg, po. It counts as ADME, organism-based. The conditions noted are these: in vivo. The method in brief:
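Male Sprague-Dawley rats, 6-8 weeks old, fasted overnight, dosed iv or po. Jugular vein blood (~0.2 mL, heparin) sampled at 1 min to 8 h (iv) or 5 min to 24 h (po). Plasma separated by centrifugation at 2-8 °C and stored at -80 °C before analysis.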

For a further data set, the system named is K562. The data set can be described thus: Anticancer activity against human K562 cells xenografted in nu/nu mouse assessed as reduction in tumor progression administered daily via oral gavage measured 28 days post compound treatment. In kind it is functional, cell-based. The method, boiled down: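 Female nu/nu mice received ten million K562 cells subcutaneously in the right flank, in PBS mixed 1:1 with Matrigel. Daily oral gavage began at 200-400 mm³ tumor size, with 4 or 5 mice per group. Dosing was 25, 50 or 100 mg/kg/d or vehicle (0.5% methylcellulose/0.4% Tween80) for 28 days. Body weight and tumor size were normalized to initial values, and final tumor weight was recorded. Data are mean ± SEM.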
Background: In xenograft studies the graft and the host belong to different species.

The nature of data set [17]: Anticancer activity against human GISTT1 cells xenografted in nu/nu mouse assessed as tumor weight at 50 mg/kg, po administered daily via oral gavage measured 21 days post compound treatment (reference value: 2.86 g).
A short description of data set [18]: Cell cycle arrest in human K562 cells assessed as accumulation at G0/G1 phase at 1 uM after 24 hrs by propidium iodide/RNase staining based flow cytometry. In kind it is functional. The method, boiled down: as §3
Data set [19] in a line: Cell cycle arrest in human GIST882 cells assessed as accumulation at G0/G1 phase at 1 uM after 48 hrs by propidium iodide/RNase staining based flow cytometry. In kind it is functional. The method, boiled down: as §3
For data set [20], the target named is T2, Mast/stem cell growth factor receptor Kit. The conditions noted are these: GISTT1, 1 uM.
Data set [21] has the same target. The note with it: 1 uM.
Data set [22] shares this target. The conditions noted are these: GISTT1, 1 uM. The source holds these as a separate data set.
Data set [23] has the same target. The note with it: GISTT1, 1 uM. This is another data set of the same source.

T2 sequence (P10721 whole entry): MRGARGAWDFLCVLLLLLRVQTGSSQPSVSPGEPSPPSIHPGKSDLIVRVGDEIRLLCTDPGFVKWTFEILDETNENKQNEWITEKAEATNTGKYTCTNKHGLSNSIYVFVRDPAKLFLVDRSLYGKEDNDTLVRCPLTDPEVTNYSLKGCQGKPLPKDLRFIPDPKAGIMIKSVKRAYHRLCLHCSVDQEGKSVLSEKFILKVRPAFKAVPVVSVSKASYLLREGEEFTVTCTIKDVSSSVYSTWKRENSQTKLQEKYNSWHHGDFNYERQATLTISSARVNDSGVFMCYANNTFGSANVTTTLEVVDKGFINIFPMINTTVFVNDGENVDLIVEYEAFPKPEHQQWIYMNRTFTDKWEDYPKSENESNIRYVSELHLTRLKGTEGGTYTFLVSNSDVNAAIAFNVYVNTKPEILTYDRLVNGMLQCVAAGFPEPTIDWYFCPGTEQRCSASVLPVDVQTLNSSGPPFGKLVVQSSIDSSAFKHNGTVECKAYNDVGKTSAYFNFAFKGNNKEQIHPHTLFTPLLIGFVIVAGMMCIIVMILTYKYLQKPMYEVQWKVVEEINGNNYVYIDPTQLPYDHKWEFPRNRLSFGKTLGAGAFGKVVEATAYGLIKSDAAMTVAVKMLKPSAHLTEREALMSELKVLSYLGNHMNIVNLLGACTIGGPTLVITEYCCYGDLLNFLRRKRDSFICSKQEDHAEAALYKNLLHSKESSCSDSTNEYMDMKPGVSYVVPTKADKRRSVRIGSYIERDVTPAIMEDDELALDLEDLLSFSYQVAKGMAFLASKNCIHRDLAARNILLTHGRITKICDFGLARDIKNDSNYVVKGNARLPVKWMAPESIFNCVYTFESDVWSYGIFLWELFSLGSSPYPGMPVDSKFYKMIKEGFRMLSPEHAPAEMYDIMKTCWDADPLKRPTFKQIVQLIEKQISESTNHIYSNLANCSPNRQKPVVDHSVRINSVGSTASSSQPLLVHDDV
T1 sequence (A1Z199 1-97): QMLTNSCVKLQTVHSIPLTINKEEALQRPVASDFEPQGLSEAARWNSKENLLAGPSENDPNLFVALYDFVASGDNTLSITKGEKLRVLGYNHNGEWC
Chain of Tyrosine-protein kinase Lck (P06239 whole entry, the tested form may be a part): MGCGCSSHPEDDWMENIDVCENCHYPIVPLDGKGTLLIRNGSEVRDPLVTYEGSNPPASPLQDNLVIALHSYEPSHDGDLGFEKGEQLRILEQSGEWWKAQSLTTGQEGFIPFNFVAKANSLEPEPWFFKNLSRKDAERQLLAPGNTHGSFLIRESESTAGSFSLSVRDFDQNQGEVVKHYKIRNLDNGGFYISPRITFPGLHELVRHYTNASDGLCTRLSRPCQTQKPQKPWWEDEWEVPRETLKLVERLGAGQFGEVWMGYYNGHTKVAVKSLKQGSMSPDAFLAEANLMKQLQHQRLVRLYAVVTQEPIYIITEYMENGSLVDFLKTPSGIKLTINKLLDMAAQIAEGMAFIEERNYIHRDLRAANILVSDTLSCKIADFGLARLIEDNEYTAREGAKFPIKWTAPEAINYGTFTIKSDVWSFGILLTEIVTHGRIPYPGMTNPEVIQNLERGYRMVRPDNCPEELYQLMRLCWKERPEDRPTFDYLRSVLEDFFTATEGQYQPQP
Chain of Mast/stem cell growth factor receptor Kit (Homo sapiens), P10721 [V559D,V654A] (P10721 whole entry V559D/V654A, the tested form may be a part): as the sequence (P10721 whole entry) above, with V559D, V654A counted along it
Chain of Mast/stem cell growth factor receptor Kit (Homo sapiens), P10721 [N822K] (P10721 whole entry N822K, the tested form may be a part): as the sequence (P10721 whole entry) above, with N822K counted along it
Chain of Mast/stem cell growth factor receptor Kit (Homo sapiens), P10721 [V559D] (P10721 whole entry V559D, the tested form may be a part): as the sequence (P10721 whole entry) above, with V559D counted along it
Chain of Tyrosine-protein kinase ABL1 (P00519 whole entry, the tested form may be a part): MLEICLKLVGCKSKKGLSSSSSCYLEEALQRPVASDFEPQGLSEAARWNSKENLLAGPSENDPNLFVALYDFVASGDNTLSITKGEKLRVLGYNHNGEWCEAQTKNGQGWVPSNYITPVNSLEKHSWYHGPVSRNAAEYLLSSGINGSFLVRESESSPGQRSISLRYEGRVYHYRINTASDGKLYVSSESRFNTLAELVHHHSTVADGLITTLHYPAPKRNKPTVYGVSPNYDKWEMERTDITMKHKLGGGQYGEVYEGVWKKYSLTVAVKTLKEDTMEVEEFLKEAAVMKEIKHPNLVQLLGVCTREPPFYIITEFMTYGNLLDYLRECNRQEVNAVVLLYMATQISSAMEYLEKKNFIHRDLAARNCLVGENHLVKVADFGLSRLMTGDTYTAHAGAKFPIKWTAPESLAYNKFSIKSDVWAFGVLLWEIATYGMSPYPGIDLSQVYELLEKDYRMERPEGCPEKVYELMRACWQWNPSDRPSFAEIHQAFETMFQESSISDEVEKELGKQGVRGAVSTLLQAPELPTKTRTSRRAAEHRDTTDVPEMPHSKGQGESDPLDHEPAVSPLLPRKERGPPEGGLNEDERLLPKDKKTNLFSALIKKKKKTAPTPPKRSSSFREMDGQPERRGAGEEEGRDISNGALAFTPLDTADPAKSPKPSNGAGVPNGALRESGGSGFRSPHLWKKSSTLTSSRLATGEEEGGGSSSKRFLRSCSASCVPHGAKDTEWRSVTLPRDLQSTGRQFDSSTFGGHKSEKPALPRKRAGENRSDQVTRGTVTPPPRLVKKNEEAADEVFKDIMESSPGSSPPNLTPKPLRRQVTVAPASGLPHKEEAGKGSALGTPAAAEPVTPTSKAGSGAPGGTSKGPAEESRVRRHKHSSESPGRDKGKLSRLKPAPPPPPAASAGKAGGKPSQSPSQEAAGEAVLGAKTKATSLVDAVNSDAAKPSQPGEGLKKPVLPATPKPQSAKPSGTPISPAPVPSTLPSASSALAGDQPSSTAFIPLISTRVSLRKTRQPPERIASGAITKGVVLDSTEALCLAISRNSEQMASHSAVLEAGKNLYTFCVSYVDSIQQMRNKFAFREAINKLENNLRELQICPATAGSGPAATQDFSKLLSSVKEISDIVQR

Take `Cc1ccc(C(=O)N2CCC(Oc3cc(NC(=O)c4ccc(CN5CCN(C)CC5)c(C(F)(F)F)c4)ccc3C)CC2)cn1`: the figures for the IC50 in data set [1] and in data set [2] were 46 nM and 12 nM, respectively. The GI50 in the data set on BaF3 [3] amounted to 1670 nM; in the data set on BaF3 [4] it was 980 nM; in the data set with BaF3 [5] it was 490 nM; in data set [6], 78 nM; in data set [7] it was 2870 nM; in data set [8] it was 124 nM. Further, the GI50 was determined as 27 nM in data set [9] and 56 nM in [10]. The inhibition entry in [11], in [12] and in data set [13] was “Active” throughout. Also, in [14], the result was Active. The compound further showed an AUC(0-t) in [15] of 510 ng·h/mL. The MRT last in data set [16] came to 5.75 h. Further, the TGI entry in the data set with K562 was “Dose-dependent effect”. In data set [17], the Activity was found to be 2.19 g.

For `Cc1ccc(NC(=O)c2ccc(CN3CCN(C)CC3)cc2)cc1Nc1nccc(-c2cccnc2)n1` [IMATINIB], the result in data set [18] and in [19] was Active. Moreover, the inhibition result in data set [20], in [21], in [22] and in [23] was “Active” throughout.

In general, IC50 refers to the midpoint of a concentration-inhibition curve. A word on the GI50: it is the concentration giving 50% growth inhibition. Broadly, the AUC(0-t) is the area under the concentration-time curve up to a stated or last time point. High values mean more exposure, low ones less exposure. For orientation: MRT last means a mean duration of stay, worked out from the concentration-time curve.

The values above are taken from ChEMBL document CHEMBL3877303 (J Med Chem, 2017).
